Experimental data published in ChEMBL document CHEMBL1135644, “Effect of spermine conjugation on the cytotoxicity and cellular transport of acridine” (J Med Chem, 2002).

Legend:
[1] = test system: CHO; test: Cellular uptake of conjugates in CHO cells at a concentration of 1.25 uM (+/-15% SEM); format: functional, cell-based; details: Cricetulus griseus
Method in brief: (§1)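 Conjugates added 24 h after seeding (1 × 10^5 cells/mL, RPMI 1640 with 10% FCS and 2 mM aminoguanidine; proline added for CHO-MG) and left for 24 h. Cells were washed in 0.14 M NaCl, sonicated in 0.2 N HClO4/2 M NaCl and held 16 h at 4 °C. Conjugate in the supernatant was measured by fluorimetry against standards and expressed per mg protein (Folin). Mean of three determinations (±15%).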

[2] = test system: CHO; test: Cellular uptake of conjugates in CHO cells at a concentration of 10 uM (+/-15% SEM); format: functional, cell-based; details: Cricetulus griseus; method in brief: as §1
[3] = test system: CHO-MG; test: In vitro 50% cell growth inhibition by the compound in CHO-MG cells; format: functional, cell-based; details: Cricetulus griseus
Method in brief: (§2)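 CHO or CHO-MG cells were trypsinized and plated singly at 2 × 10^3 cells/mL in RPMI 1640/10% FCS with 2 mM aminoguanidine (proline for CHO-MG). Conjugates were added after overnight incubation, with 48 h exposure. Growth was read by MTT formazan absorbance at 540 nm relative to untreated controls. The value is the concentration giving 25% or 50% growth inhibition.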

[4] = test system: CHO-MG; test: Cellular uptake of conjugates in CHO-MG cells at a concentration of 10 uM (+/-15% SEM); format: functional, cell-based; details: Cricetulus griseus; method in brief: as §1
[5] = test system: L1210; test: In vitro 50% cell growth inhibition by the compound in L1210 cells; format: functional, cell-based; details: Mus musculus
Method in brief: (§3)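 L1210 cells were seeded at 5 × 10^4 cells/mL with conjugate added at seeding, in medium with 2 mM aminoguanidine, for 48 h exposure. Growth was measured by MTT absorbance at 540 nm relative to untreated controls.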

[6] = test system: L1210; test: In vitro 50% cell growth inhibition by the compound in L1210 cells with 5 mM DFMO addition; format: functional, cell-based; details: Mus musculus
Method in brief: (§4)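 L1210 cells were seeded at 5 × 10^4 cells/mL, and conjugate plus 5 mM DFMO were added at seeding with 2 mM aminoguanidine present. After 48 h, growth was read by MTT at 540 nm relative to DFMO-only controls.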

[7] = test system: L1210; test: In vitro 25% cell growth inhibition by the compound in L1210 cells; format: functional; details: Mus musculus; method in brief: as §3
[8] = test system: L1210; test: In vitro 25% cell growth inhibition by the compound in L1210 cells with 5 mM DFMO addition; format: functional; details: Mus musculus; method in brief: as §4
[9] = test system: L1210; test: Inhibition of [14C]SPD uptake by the compound in 5 min initial rate transport assay in L1210 cells; format: functional, cell-based, Mus musculus
[10] = test system: L1210; test: Cellular uptake of conjugates in L1210 cells (control) at a concentration of 10 uM (+/-15% SEM); format: functional, cell-based; details: Mus musculus
Method in brief: (§5)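 L1210 cells were seeded at 2 × 10^5 cells/mL with conjugate added at seeding, in medium containing 2 mM aminoguanidine, and cultured 24 h. Washed cells were extracted in 0.2 N HClO4/2 M NaCl for 16 h at 4 °C. Intracellular conjugate was quantified by fluorimetry and expressed as nmol/mg protein. Mean of three determinations (±15%).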

[11] = test system: L1210; test: Cellular uptake of conjugates in L1210 cells pretreated with 5 mM DFMO at a concentration of 10 uM (+/-15% SEM); format: functional, cell-based; details: Mus musculus
Method in brief: (§6)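 L1210 cells were seeded at 10^5 cells/mL in medium with 5 mM DFMO, and conjugates were added 24 h later. Cells were harvested after a further 24 h, extracted in 0.2 N HClO4/2 M NaCl and assayed by fluorimetry, expressed per mg protein. Mean of three determinations (±15%).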

[12] = test system: Nucleic Acid; test: Drug concentration required to produce 50% inhibition of fluorescence bound ethidium to CT-DNA (1.26:1) (+/-SEM 5%); format: functional; details: Bos taurus
Method in brief: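 Ethidium displacement: 1 μM CT-DNA with 1.26 μM ethidium bromide; conjugate stock added serially. Fluorescence was read at excitation 546 nm and emission 595 nm. The value is the conjugate concentration cutting DNA-bound ethidium fluorescence by 50%. Mean of three determinations (±5%).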

[13] = test system: CHO-MG; test: Cellular uptake of conjugates in CHO-MG cells at a concentration of 1.25 uM (+/-15% SEM); format: functional, cell-based; method in brief: as §1
[14] = Ratio of cellular uptake in CHO cells to that of CHO-MG cells at 1.25 uM; format: functional
[15] = Ratio of cellular uptake in CHO cells to that of CHO-MG cells at 10 uM; format: functional
[16] = test system: CHO; test: In vitro 50% cell growth inhibition by the compound in CHO cells; format: functional, cell-based; details: Cricetulus griseus; method in brief: as §2
[17] = test system: CHO; test: Cellular uptake of conjugates in CHO cells at a concentration of 2.5 uM (+/-15% SEM); format: functional, cell-based; details: Cricetulus griseus; method in brief: as §1
[18] = test system: CHO-MG; test: In vitro 50% cell growth inhibition by the compound in CHO-MG cells (control); format: functional, cell-based; details: Cricetulus griseus; method in brief: as §2
[19] = test system: CHO-MG; test: Cellular uptake of conjugates in CHO-MG cells at a concentration of 2.5 uM (+/-15% SEM); format: functional, cell-based; details: Cricetulus griseus; method in brief: as §1
[20] = test system: CHO; test: In vitro 50% cell growth inhibition by the compound in CHO cells (control); format: functional, cell-based; details: Cricetulus griseus; method in brief: as §2
[21] = test system: L1210; test: In vitro 50% cell growth inhibition by the compound in L1210 cells (control) with 5 mM DFMO addition; format: functional, cell-based; details: Mus musculus; method in brief: as §4
[22] = test system: L1210; test: Cellular uptake of conjugates in L1210 cells (control) at a concentration of 5 uM (+/-15% SEM); format: functional, cell-based; details: Mus musculus; method in brief: as §5
[23] = test system: L1210; test: Cellular uptake of conjugates in L1210 cells in presence of 500 uM SPD at a concentration of 10 uM (+/-15% SEM); format: functional, cell-based; details: Mus musculus
Method in brief: (§7)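 Same as the L1210 uptake assay: seeded at 2 × 10^5 cells/mL, conjugate plus 500 μM spermidine added together at seeding, 24 h exposure. Extraction in HClO4/NaCl, fluorimetric quantitation, normalized to protein. Mean of three determinations (±15%).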

[24] = test system: L1210; test: Cellular uptake of conjugates in L1210 cells in presence of 500 uM SPD at a concentration of 5 uM (+/-15% SEM); format: functional, cell-based; details: Mus musculus; method in brief: as §7
[25] = Ratio of cellular uptake in CHO cells to that of CHO-MG cells at 2.5 uM; format: functional
[26] = test system: CHO; test: Cellular uptake of conjugates in CHO cells at a concentration of 0.5 uM (+/-15% SEM); format: functional, cell-based; details: Cricetulus griseus; method in brief: as §1
[27] = test system: CHO-MG; test: Cellular uptake of conjugates in CHO-MG cells at a concentration of 0.5 uM (+/-15% SEM); format: functional, cell-based; details: Cricetulus griseus; method in brief: as §1
[28] = test system: L1210; test: Cellular uptake of conjugates in L1210 cells (control) at a concentration of 2 uM (+/-15% SEM); format: functional, cell-based; details: Mus musculus; method in brief: as §5
[29] = test system: L1210; test: Cellular uptake of conjugates in L1210 cells pretreated with 5 mM DFMO at a concentration of 2 uM (+/-15% SEM); format: functional, cell-based; details: Mus musculus; method in brief: as §6
[30] = Ratio of cellular uptake in CHO cells to that of CHO-MG cells.; format: functional
[31] = test system: L1210; test: Cellular uptake of conjugates in L1210 cells (control) at a concentration of 0.5 uM (+/-15% SEM); format: functional, cell-based; details: Mus musculus; method in brief: as §5
[32] = test system: L1210; test: Cellular uptake of conjugates in L1210 cells (control) at a concentration of 1 uM (+/-15% SEM); format: functional, cell-based; details: Mus musculus; method in brief: as §5
[33] = test system: L1210; test: Cellular uptake of conjugates in L1210 cells in presence of 500 uM SPD at a concentration of 0.5 uM (+/-15% SEM); format: functional, cell-based; details: Mus musculus; method in brief: as §7
[34] = test system: L1210; test: Cellular uptake of conjugates in L1210 cells in presence of 500 uM SPD at a concentration of 1 uM (+/-15% SEM); format: functional, cell-based; details: Mus musculus; method in brief: as §7

IC50 [5]	IC50 [6]	Compound	Uptake (nM (mg of protein)-1) [2]	IC50 [3]	Uptake (nM (mg of protein)-1) [4]	IC25 [7]	IC25 [8]	Ki [9]	Uptake (nM (mg of protein)-1) [10]	Uptake (nM (mg of protein)-1) [11]	Concentration for 50% ethidium displacement from DNA (C50) [12]	Ratio [15]	IC50 [16]	Uptake (nM (mg of protein)-1) [26]	Uptake (nM (mg of protein)-1) [27]	Uptake (nM (mg of protein)-1) [28]	Ratio [30]	other results
18000 nM	2200 nM	Cl.NCCCNCCCCNCCCNCCCCNC(=O)c1c2ccccc2nc2ccccc12	0.183	21000 nM	0.172	10000 nM	160 nM	83 nM	0.561	0.85	120 nM	1.1	17000 nM					Uptake (nM (mg of protein)-1) [1]: 0.018; Uptake (nM (mg of protein)-1) [13]: 0.013; Ratio [14]: 1.4
43000 nM		Cl.NCCCNCCCCNCCCNCCCNC(=O)c1c2ccccc2nc2ccccc12	0.1		0.108	22000 nM	90 nM	97 nM	0.239	0.587	120 nM	0.93						Uptake (nM (mg of protein)-1) [17]: 0.014; IC50 [18]: 35000 nM; Uptake (nM (mg of protein)-1) [19]: 0.017; IC50 [20]: 30000 nM; IC50 [21]: 2200 nM; Uptake (nM (mg of protein)-1) [22]: 0.086; Uptake (nM (mg of protein)-1) [23]: 0.221; Uptake (nM (mg of protein)-1) [24]: 0.073; Ratio [25]: 0.83
1400 nM	700 nM	Cl.NCCCNCCCCNCCCNCCCCCNc1c2ccccc2nc2ccccc12		4000 nM		400 nM	200 nM	135 nM			110 nM		1000 nM	0.21	0.061	0.51	3.4	Uptake (nM (mg of protein)-1) [29]: 1.06
2300 nM	600 nM	Cl.NCCCNCCCCNCCCNCCCCN=c1c2ccccc2[nH]c2ccccc12		7200 nM		1100 nM	160 nM	83 nM			110 nM		2300 nM	0.081	0.026	0.491	3.1	Uptake (nM (mg of protein)-1) [31]: 0.193; Uptake (nM (mg of protein)-1) [32]: 0.362; Uptake (nM (mg of protein)-1) [33]: 0.094; Uptake (nM (mg of protein)-1) [34]: 0.28
